Assay results published in ChEMBL document CHEMBL3217420, “Design, synthesis and initial biological evaluation of a novel pladienolide analog scaffold” (Medchemcomm, 2011).
Active and inactive are the calls of the source. No cut-off for these calls is given here.

Tests used:
Assay type in all cases: functional, cell-based
[1] = tested on: SK-MEL-2; test: Cytotoxicity in human SK-MEL-2 cells assessed as growth inhibition after 72 hrs by XTT assay; details: SK-MEL-2, 72 h
Method in brief: (§1)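 XTT assay after 72 h continuous compound exposure. IC50 is the concentration that inhibits growth to 50% of the DMSO vehicle-treated control. It was calculated by sigmoidal fitting of dose-response curves. Values are mean ± standard error of 3 independent experiments.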

[2] = tested on: PC-3; test: Cytotoxicity in human PC3 cells assessed as growth inhibition after 72 hrs by XTT assay; details: PC-3, 72 h; method in brief: as §1
[3] = Cytotoxicity in human JeKo1 cells assessed as growth inhibition after 72 hrs by XTT assay; details: JeKo-1, 72 h; method in brief: as §1
[4] = tested on: SK-MEL-2; test: Modulation of MDM2 mRNA splicing in human SK-MEL-2 cells assessed as formation of two spliced MDM2 mRNA variants at 10 to 100 uM after 6 hrs by blotting assay
Method in brief: (§2)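 SK-MEL-2 melanoma cells were exposed to DMSO vehicle or to the designated compound concentrations for 6 hours. MDM2 mRNA was then examined for the properly spliced form and for alternatively spliced variant forms.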

[5] = tested on: SK-MEL-2; test: Modulation of MDM2 mRNA splicing in human SK-MEL-2 cells assessed as increase in properly spliced MDM2 mRNA at 10 to 100 uM after 6 hrs by blotting assay; method in brief: as §2
[6] = tested on: MOLT-4; test: Cytotoxicity in human MOLT4 cells assessed as growth inhibition after 72 hrs by XTT assay; details: MOLT-4, 72 h; method in brief: as §1
[7] = tested on: MCF7; test: Cytotoxicity in human MCF7 cells assessed as growth inhibition after 72 hrs by XTT assay; details: MCF7, 72 h; method in brief: as §1
[8] = tested on: NCI-H226; test: Cytotoxicity in human NCI-H226 cells assessed as growth inhibition after 72 hrs by XTT assay; details: NCI-H226, 72 h; method in brief: as §1
[9] = tested on: SK-MEL-2; test: Modulation of MDM2 mRNA splicing in human SK-MEL-2 cells assessed as formation of two spliced MDM2 mRNA variants at 100 uM after 6 hrs by blotting assay; method in brief: as §2
[10] = tested on: SK-MEL-2; test: Modulation of MDM2 mRNA splicing in human SK-MEL-2 cells assessed as increase in properly spliced MDM2 mRNA at 10 to 25 uM after 6 hrs by blotting assay; method in brief: as §2
[11] = tested on: SK-MEL-2; test: Modulation of MDM2 mRNA splicing in human SK-MEL-2 cells assessed as increase in properly spliced MDM2 mRNA at 1 uM after 6 hrs by blotting assay; method in brief: as §2
[12] = tested on: SK-MEL-2; test: Modulation of MDM2 mRNA splicing in human SK-MEL-2 cells assessed as formation of two spliced MDM2 mRNA variants at 10 uM after 6 hrs by blotting assay; method in brief: as §2

Row | SMILES | IC50 [1] | IC50 [2] | IC50 [3] | Activity [4] | Activity [5] | IC50 [6] | IC50 [7] | IC50 [8] | Activity [9] | Activity [10] | Activity [11] | Activity [12]
1 | CC(=O)O[C@H]1/C=C/C[C@@H](/C(C)=C/C=C/CC[C@H]2O[C@@H]2C[C@H](C)O)OC(=O)CCCC[C@@]1(C)O (mixture of isomers) | > 20 µM | > 20 µM | > 20 µM |  |  |  |  |  |  |  |  | 
2 | COc1ccc(COC/C=C(\C)[C@@H]2C/C=C/[C@H](OC(C)=O)[C@](C)(O)CCCCC(=O)O2)cc1 | > 20 µM |  |  | inactive | Active |  |  |  |  |  |  | 
3 | CC(=O)O[C@@H](C)/C=C\C(=O)N[C@H]1CC[C@@H](C/C=C(C)/C=C/[C@H]2OC(C)(C)C[C@@]3(CO3)[C@@H]2O)CC1 | 0.39 µM | 2.02 µM | 0.11 µM |  |  | 0.18 µM | 0.72 µM | > 10 µM |  |  |  | 
4 | CC(=O)O[C@H]1/C=C/C[C@@H](/C(C)=C/C=C/CC[C@H]2O[C@@H]2C[C@H](C)O[Si](C)(C)C(C)(C)C)OC(=O)CCCC[C@@]1(C)O | 10.7 µM | 18 µM | 11.6 µM |  |  | 15.5 µM | 19.2 µM | > 20 µM | Active | Active |  | 
5 | CC(/C=C/[C@H]1OC(C)(C)C[C@@]2(CO2)[C@@H]1O)=C\C[C@H]1OC[C@@H](NC(=O)/C=C\[C@H](C)OC(=O)C(C)C)CO1 | 0.7 µM | 4.16 µM | 0.29 µM |  |  | 0.66 µM | 1.69 µM | > 10 µM |  |  | Active | Active
